In the library only some 3.2% were active in any assay of this set; here they are far more common.
NR2E3 ag-1: activates human NR2E3 receptor; Q9Y5X4; hit rate 0.35% among 360,000; AID 602229; CHO-S Gal4-NCOR/VP16-NR2E3 two-hybrid, luciferase; inhibition of corepressor binding, % at 3.98 µM;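 active = inhibition above the mean of all tested compounds plus 3 SD, cut at about 70% in these data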;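 also: higher means lower luciferase signal from less NR2E3 corepressor binding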
GASC-1 inh: human JMJD2C demethylase inhibition; Q9H3R0; GST-JMJD2C(1-420) H3K9me3 demethylation, DELFIA europium; inhibition, % at 2.35 µM; hit rate 0.069% among 330,000;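 active = more than half of a compound's replicate wells show inhibition beyond 50%, single wells judged on their own value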;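 also: signal counts dimethyl H3K9 product captured on neutravidin plate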
Target sequence (Q9H3R0 1-420 limits assumed): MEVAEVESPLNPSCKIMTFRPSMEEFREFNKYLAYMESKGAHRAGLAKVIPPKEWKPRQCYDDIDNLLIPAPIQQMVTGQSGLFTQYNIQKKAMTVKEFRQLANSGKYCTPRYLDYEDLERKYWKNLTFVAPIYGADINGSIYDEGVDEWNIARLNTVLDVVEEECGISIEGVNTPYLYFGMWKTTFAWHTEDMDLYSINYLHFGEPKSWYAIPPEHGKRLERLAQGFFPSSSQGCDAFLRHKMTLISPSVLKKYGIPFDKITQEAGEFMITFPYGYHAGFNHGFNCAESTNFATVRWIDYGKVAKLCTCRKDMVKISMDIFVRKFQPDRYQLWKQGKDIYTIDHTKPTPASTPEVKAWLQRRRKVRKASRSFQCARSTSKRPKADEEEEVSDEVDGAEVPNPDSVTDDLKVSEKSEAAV
SMARCA2 activ: increases SMARCA2 function in MMTV reporter cells; hit rate 1% among 370,000; activation, % at 9.1 µM; MG213 cells, MMTV-luciferase reporter, dexamethasone, overnight; AID 652017; in the data active = activation above about 7.8%
DAX1 inh-1: inhibitors of human orphan nuclear receptor DAX1 (NR0B1) | P51843 | HEK293 Gal4-DAX1 luciferase reporter, luminescence | inhibition, % at 6.75 µM | hit rate 0.99% among 340,000 | AID 504766;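 active = inhibition above the mean over all tested compounds plus 3 SD, cut at about 4.2% in these data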;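 also: inhibition shows as a rise in luminescence from relieved DAX1 repression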
Target sequence (P51843 207-470 limits assumed): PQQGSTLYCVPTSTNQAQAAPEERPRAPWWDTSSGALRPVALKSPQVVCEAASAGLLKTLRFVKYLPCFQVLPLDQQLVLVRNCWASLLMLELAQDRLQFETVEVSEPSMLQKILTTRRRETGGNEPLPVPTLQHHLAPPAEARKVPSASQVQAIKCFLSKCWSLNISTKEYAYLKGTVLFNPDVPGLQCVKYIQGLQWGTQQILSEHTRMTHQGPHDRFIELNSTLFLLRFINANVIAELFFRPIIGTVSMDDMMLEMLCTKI
DAX1 inh-2: inhibitors of DAX1 repression of SF-1 activated StAR promoter. HEK293T StAR-luciferase reporter, SF-1/DAX-1 repression relief. inhibition, % at 6.8 µM. hit rate 1.1% among 370,000. AID 652010;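 active = inhibition above the mean over all tested compounds plus 3 SD, cut at about 3.6% in these data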;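 also: higher inhibition means more luminescence from relief of DAX-1 repression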
NR2E3 ag-2: NR2E3 (human) agonism; Q9Y5X4; GST-NR2E3/biotin-RetCOR TR-FRET, 1536-well; inhibition of corepressor binding, % at 4.78 µM; hit rate 0.12% among 320,000; AID 2300;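 active = percent inhibition above the cutoff of mean plus 3 SD of all tested compounds, set per screening campaign, cut at about 20% in these data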
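Format: 1536-well format; test system: GST-NR2E3 and biotin-RetCOR proteins; read-out basis: percent inhibition of TR-FRET ratio; timing: 5 h incubation at 4 °C; detection: time-resolved FRET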
SMARCA2 conf: confirmation of SMARCA2 (BRM) function activators; shares compounds with SMARCA2 activ; MG213 cells, MMTV-luciferase with dexamethasone, luminescence, overnight; MG213 cells expressing E1A, Rb sequestered; DMSO wells 0%, reference activator 100%; activation, % at 9.1 µM; hit rate 30% among 3,500;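 active = activation above its plate's cutoff, the mean activation of tested wells plus 3 SD, cut at about 7.9% in these data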
VP16 Luc act: GAL4-VP16 reporter activation counter-screen | shares compounds with SMARCA2 activ | HEK293 GAL4-VP16 pG5luc reporter, luciferase luminescence; scaled: DMSO wells 0%, SAHA wells 100% | activation, % at 9.1 µM | hit rate 41% among 3,500;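 active = activation above the solvent-only control well mean plus 3 SD, averaged across control plates, cut at about 5.2% in these data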
Numbers stand for hits; i = inactive; nt = no result shown.

SMILES | NR2E3 ag-1 | GASC-1 inh | SMARCA2 activ | DAX1 inh-1 | DAX1 inh-2 | NR2E3 ag-2 | SMARCA2 conf | VP16 Luc act
O=C(c1cc(Br)cc(Br)c1)N1CCC(Oc2cccnc2)CC1 | nt | nt | i | nt | i | nt | nt | nt
COc1cccc(NC(=O)Nc2nc3ncccn3c2-c2ccc(C(F)(F)F)cc2)c1 | nt | nt | i | nt | i | nt | nt | nt
O=c1[nH]c(CSc2nc3ccccc3s2)nc2ccccc12 | i | i | 8.4 | i | i | i | i | i
CCOC(=O)c1ccc(N2Cc3ccccc3C2=N)cc1 | i | i | 12 | i | i | i | 11 | i
Cc1nc2ccc(S(=O)(=O)NCC(=O)N(C)Cc3ccc(F)cc3)cc2s1 | nt | nt | i | nt | i | nt | nt | nt
COc1ccc(-c2nn(-c3ccccc3)cc2/C=N/Nc2cccc(C(=O)O)c2)cc1 | i | nt | 9.1 | i | i | nt | i | i
Cc1ccc(NC(=O)c2ccc(OCC3CCCO3)cc2)cc1 (stereo not drawn) | i | i | i | i | i | i | nt | nt
CC(C)n1cnc2cc(NC(=O)c3ccco3)ccc21 | i | i | 9.6 | i | i | i | 13 | 9.6
CC(=O)N1CC(C)Sc2ccc(S(=O)(=O)NCc3ccc(F)cc3)cc21 (stereo not drawn) | i | i | i | i | i | i | nt | nt
Cn1c(CN2CCOCC2)nnc1SCC(=O)NCCc1ccccc1 | i | i | 8.2 | i | i | i | i | i
O=C(N/N=C/C(Br)=C\c1ccccc1)c1ccco1 | i | i | 9.4 | nt | i | i | i | 17.3
COc1ccc(NC(=O)Nc2ccc(C)cc2OC(F)F)cc1OC | i | i | i | i | i | i | nt | nt
CC(C)CC1NC(=O)N(CC(=O)Nc2cccc(Br)c2)C1=O (stereo not drawn) | i | i | 9.6 | i | i | i | i | i
C=CCNC(=O)c1c(Br)cnn1-c1ccc(C)cc1 | i | i | 9.2 | nt | i | i | 11 | 11
CC(=O)Nc1nc(=O)c2ccccc2s1 | i | i | 8.3 | i | i | i | i | i
c1ccc(-c2ccc(-c3ccncn3)cc2)cc1 | i | i | 9.1 | i | i | i | i | 7.6
COc1ccc(Nc2nc(N)nc(CSc3nccn3C)n2)cc1 | i | i | 8.7 | i | i | i | i | 8.2
CC(=O)Nc1ccc(-c2cn3cc(C)ccc3n2)cc1 | i | i | 8.1 | i | 3.6 | i | i | 11
CCN(CC)CCNC(=O)C(Cl)=C1C(Cl)=C(Cl)C(Cl)=C1Cl | i | nt | 10 | i | i | nt | 21 | i
CCOC(=O)c1cccc(NC(=O)CN(C)S(=O)(=O)c2cc3ccccc3s2)c1 | nt | nt | i | nt | i | nt | nt | nt
CCOC(=O)[C@@]12CN(C(=O)OC(C)(C)C)CC=C1N(Cc1ccc(OC)cc1)C(=O)[C@H]2CC(=O)NCCCN1CCCC1=O | nt | nt | i | nt | i | nt | nt | nt
O=C(NC1CCCCC1)C(c1ccccc1F)n1c(=O)c(-c2ccco2)nc2ccccc21 (stereo not drawn) | nt | nt | i | nt | i | nt | nt | nt
Cc1nnc(SC(C)C(=O)Nc2sc3c(c2C#N)CCCC3)[nH]c1=O (stereo not drawn) | i | i | i | i | i | i | nt | nt
COC(=O)[C@]12C[C@H](CC(=O)NCc3ccccc3)C(=O)N(CCc3ccc(OC)c(OC)c3)C1=C[C@H](COCc1ccccc1)O[C@@H]2C | nt | nt | i | nt | i | nt | nt | nt
Fc1ccc(-c2nc3ccc(Cl)cn3c2Cc2ccsc2)cc1 | i | nt | i | nt | i | nt | nt | nt
SMILES | NR2E3 ag-1 | GASC-1 inh | SMARCA2 activ | DAX1 inh-1 | DAX1 inh-2 | NR2E3 ag-2 | SMARCA2 conf | VP16 Luc act
O=C(Nc1cccc(Cl)c1)OC1CCC12CCC(c1ccccc1)CC2 (stereo not drawn) | nt | nt | i | nt | i | nt | nt | nt
O=C(Nc1nnc(-c2ccccc2SCc2ccccc2F)s1)Nc1ccccc1F | i | i | 8.3 | i | i | i | i | i
Cc1ccc(-c2nc3ccccc3nc2Cl)cc1 | i | i | i | i | i | i | nt | nt
Cc1ccc(C(=O)NC(=S)Nc2cc(-c3nc4ccccc4s3)ccc2C)cc1 | i | i | i | i | i | i | nt | nt
COC(=O)c1cc(C(C)c2c[nH]c3ccccc23)n2ccccc12 (stereo not drawn) | nt | nt | i | nt | i | nt | nt | nt
CCCc1c(C)c2c(C)[nH]nc2oc1=O | i | i | i | i | i | i | nt | nt
Cc1nnc(N2C(=O)c3cccc4c([N+](=O)[O-])ccc(c34)C2=O)s1 | i | i | 22 | i | i | i | i | 15
O=C(Cn1cc(C(F)(F)F)ccc1=O)N1CCc2ccccc2C1 | i | i | 8.0 | i | i | i | i | i
CCn1c(C)csc1=NC(=O)c1ccccc1O | i | i | 12 | i | i | i | i | 8.0
Nc1c(Cl)ncnc1NCCO | i | i | i | i | i | i | nt | nt
COc1ccc2nc(NC(=O)Nc3ccccc3OC)sc2c1 | i | i | 12.2 | i | i | i | i | 10.4
COc1ccc(CCNC(=O)CCCn2c(=S)[nH]c3cc4c(cc3c2=O)OCO4)cc1OC | i | nt | i | i | i | nt | nt | nt
O=C(N[C@@H](Cc1cccnc1)C(=O)N1CCC[C@H]1C(=O)NCc1ccccc1)c1ccccc1 | nt | nt | i | nt | i | nt | nt | nt
COc1ccc(-c2nn(-c3ccccc3)cc2/C=N/NC(=O)c2ccc3c(c2)OCO3)cc1 | nt | i | nt | nt | nt | i | nt | nt
COc1cccc(/C=N/N2CCOCC2)c1O | i | i | 10 | i | i | i | i | i
COC(=O)C[C@H]1CC[C@H]2[C@@H](COc3ccc(NC(=O)Nc4ccccc4)cc3C(=O)N2C)O1 | nt | nt | i | nt | i | nt | nt | nt
COc1ccc(-n2sc3ccccc3c2=O)cc1 | i | nt | 13 | i | i | nt | 15 | i
CCC(C)NC(=O)C1(N2C(=O)c3ccccc3C2=O)CCCC1 (stereo not drawn) | i | nt | 8.8 | i | i | nt | i | i
O=C(NC1CCCCN(Cc2cccc(C(F)(F)F)c2)C1=O)c1ccc(COc2ccccc2)cc1 (stereo not drawn) | nt | nt | i | nt | i | nt | nt | nt
Nc1nc2ccc(Cl)cc2cc1C(=O)NCCc1ccc(O)cc1 | nt | nt | i | nt | i | nt | nt | nt
Cc1sc2nc(COC(=O)CNC(=O)c3ccc(F)cc3Cl)[nH]c(=O)c2c1C | nt | nt | i | nt | i | nt | nt | nt
COCCCNC(=O)CSc1nnc(-c2cccnc2)n1C1CCCCC1 | nt | nt | i | nt | i | nt | nt | nt
CC(C)c1ccc(/C=C2\SC(N3CCCC3)=NC2=O)cc1 | i | i | 8.3 | i | i | i | i | i
Cc1ccc(N2C(=O)C3C4C=CC(C4)C3C2=O)cc1C (stereo not drawn) | i | i | i | i | i | i | nt | nt
CC(CCN1CCC(C(O)(c2ccccc2)c2ccccc2)CC1)Oc1cccc(F)c1 (stereo not drawn) | nt | nt | i | nt | i | nt | nt | nt
CCOC(=O)C1CCCCN1Cc1cccc(F)c1 (stereo not drawn) | i | i | 8.8 | i | i | i | i | i

Screening results from PubChem BioAssay.
